# Legend:
# [1] = Inhibition of bovine heart cAMP Phosphodiesterase; design: species or system Bos taurus
# Method in brief: (§1)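 Enzymes prepared as previously described (beef heart, 14 units/mg; rabbit lung, 70 units/mg). The 0.5 mL reaction held 25 µmol Tris-HCl pH 7.5, 5 µmol MgCl2, 10-75 µg enzyme protein, 350 pmol [8-3H]cAMP (850 cpm/pmol), and at least seven inhibitor concentrations (0.5 µM to 5 mM). 5'-AMP was measured at three or more time points (3-12 min) to confirm linear rates. I50 was read graphically from % inhibition vs log concentration.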
# [2] = Inhibition of rabbit lung cAMP Phosphodiesterase; design: species or system Oryctolagus cuniculus; settings: read-out: I50; method in brief: as §1
# [3] = molecular target: T1, Phosphodiesterase 4 (Homo sapiens) (UniProt P27815+Q08499+Q07343+Q08493); experiment: Inhibitory activity towards cAMP Phosphodiesterase isolated from rabbit heart; assay type: protein assay; design: reference not given here; settings: Oryctolagus cuniculus; target entry is the homologue from another species
# [4] = molecular target: T1, Phosphodiesterase 4 (Homo sapiens); experiment: Inhibitory activity towards cAMP phosphodiesterase isolated from rabbit lung.; assay type: protein assay; design: unit not given here; settings: Oryctolagus cuniculus; target entry is the homologue from another species
# Method in brief: as §1, with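 “PDE” for “Enzymes”, “described. Each” for “described (beef heart, 14 units/mg; rabbit lung, 70 units/mg). The”, “(pH 7.5),” for “pH 7.5,”, “5'-AMP formed” for “5'-AMP”, “versus” for “vs”, “log inhibitor” for “log”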
# Bos taurus [5] = organism: Bos taurus; experiment: (§2) Inhibition of bovine brain cAMP Phosphodiesterase; design: unit not given here
# Method in brief: as §1, with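 “PDE” for “Enzymes”, “described. Each” for “described (beef heart, 14 units/mg; rabbit lung, 70 units/mg). The”, “(pH 7.5),” for “pH 7.5,”, “5'-AMP formed” for “5'-AMP”, “versus” for “vs”, “log inhibitor” for “log”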
# [6] = molecular target: T1, Phosphodiesterase 4 (Homo sapiens); experiment: Inhibitory activity towards cAMP phosphodiesterase isolated from bovine heart.; assay type: protein assay; design: unit not given here; settings: Bos taurus; target entry is the homologue from another species
# Method in brief: as §1, with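 “PDE” for “Enzymes”, “described. Each” for “described (beef heart, 14 units/mg; rabbit lung, 70 units/mg). The”, “(pH 7.5),” for “pH 7.5,”, “5'-AMP formed” for “5'-AMP”, “versus” for “vs”, “log inhibitor” for “log”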
# [7] = molecular target: T1, Phosphodiesterase 4 (Homo sapiens); experiment: as §2; settings: Bos taurus; target entry is the homologue from another species
# Method in brief: as §1, with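 “PDE” for “Enzymes”, “described. Each” for “described (beef heart, 14 units/mg; rabbit lung, 70 units/mg). The”, “(pH 7.5),” for “pH 7.5,”, “5'-AMP formed” for “5'-AMP”, “versus” for “vs”, “log inhibitor” for “log”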
# Bos taurus [8] = organism: Bos taurus
# Bos taurus [9] = organism: Bos taurus; remark: listed apart in the source
Activity [3],Activity [4],Activity [6],SMILES,other results
–,–,–,Cn1c(=O)c2nc[nH]c2n(C)c1=O [THEOPHYLLINE],Ki [1]: 77 µM; IC50 ([1]; read-out: I50): 90 µM; IC50 [2]: 210 µM
–,14,0.5,CCc1ncn2nc(-c3ccccc3)cc2n1,Activity (Bos taurus [5]): 97
0.7,2.7,–,CCCOc1nc(SC)nc2c(Br)cnn12,–
–,2.5,1,CCc1nc(C)nc2c(Br)cnn12,–
–,20,7,CCc1nc(CC)n2nc(-c3ccccc3)cc2n1,Activity (Bos taurus [5]): 12
–,27,10,CCc1nc(C)nc2c(-c3ccccc3)cnn12,Activity (Bos taurus [5]): 39
–,40,3,Cc1nc(C)n2nc(-c3ccccc3)c(Br)c2n1,–
–,26,3.8,CCCNc1ncnc2cc(-c3ccccc3)nn12,–
4,1.5,–,CSc1nc(OC(C)C)n2ncc(Br)c2n1,–
–,–,5,CCc1nc(C)nc2c(-c3cccc(C)c3)cnn12,–
0,1.6,–,CSc1nc(C)n2nccc2n1,–
8,40,–,CCNc1nc(SC)nc2c(Br)cnn12,Activity [7]: 17
–,9,2,CCc1nc(CC)n2nc(-c3ccccc3)c(Br)c2n1,–
3.2,9,–,COc1nc(SC)nc2c(Br)cnn12,–
–,15,16,CCc1nc(CC)n2nc(-c3ccccc3C)cc2n1,Activity (Bos taurus [5]): 42
–,25,3,Cc1nc(C)n2ncc(-c3ccccc3)c2n1,Activity (Bos taurus [5]): 40
–,10,11,CCCc1nc(C)nc2cc(-c3ccccc3)nn12,–
–,22,3.5,Cc1nc(C)n2nc(-c3ccccc3)cc2n1,Activity (Bos taurus [5]): 19
–,143,57,CCN(CC)c1ncnc2cc(-c3ccccc3)nn12,Activity (Bos taurus [5]): 146
2.6,13,–,CCSc1nc(SC)nc2c(Br)cnn12,–
0.68,1,–,CSc1nc(S)n2ncc(Br)c2n1,–
–,12,2.7,CCc1nc(C)n2nc(-c3ccccc3)cc2n1,–
6.2,26,–,CCN(CC)c1nc(SC)nc2c(Br)cnn12,–
–,14,2,Cc1cccc(-c2cnn3c(C)nc(C)nc23)c1,–
–,25,3,Cc1ncn2nc(-c3ccccc3)cc2n1,Activity (Bos taurus [5]): 49
12.2,19,–,CCN(CC)c1nc(SC)nc2ccnn12,Activity [7]: 12

Activity [3],Activity [4],Activity [6],SMILES,other results
–,1.8,0.9,Cc1ncn2nc(-c3ccccc3)c(Br)c2n1,–
7.3,11,–,CSc1ncnc2cc(-c3ccccc3)nn12,–
–,1.9,0.5,Cc1nc(O)n2nc(-c3ccccc3)cc2n1,Activity (Bos taurus [5]): 4.7
–,2.4,0.5,CCc1nc(C)n2nccc2n1,–
–,0.7,1.2,CCOC(=O)c1cnn2c(CC)nc(C)nc12,–
–,14,7,CCc1nc(C)nc2c(Br)c(-c3ccccc3)nn12,–
–,21,4,CCc1nc(C)nc2cc(-c3ccccc3)nn12,–
–,16,3,CCc1nc(C)nc2cc(-c3ccc(OC)cc3)nn12,–
5.8,12,–,CCCNc1nc(SC)nc2ccnn12,–
–,1.8,0.8,CCc1nc(C)nc2c(Cl)cnn12,–
–,8,2,CCCc1nc(C)nc2c(Br)c(-c3ccccc3)nn12,–
–,1.2,1.7,CCc1nc(C)nc2c(C#N)cnn12,–
–,13.5,2.5,CCCCNc1ncnc2cc(-c3ccccc3)nn12,–
–,1.5,0.4,Cc1cccc(-c2cnn3cnc(C)nc23)c1,–
1.5,5,–,CSc1nc(SC)n2ncc(Br)c2n1,–
–,29,11,c1ccc(-c2cc3ncnc(N4CCCCC4)n3n2)cc1,–
–,1.1,0.7,CCc1nc(C)nc2ccnn12,–
–,1,0.9,Cc1nc(C)n2nccc2n1,–
–,11,1.7,CCCCNc1nc(C)nc2cc(-c3ccccc3)nn12,–
0.5,0.6,–,COc1nc(SC)nc2ccnn12,–
–,185,40,CCN(CC)c1ncnc2c(Br)c(-c3ccccc3)nn12,–
3.2,8,–,CCSc1nc(SC)nc2ccnn12,–
–,10,–,Cc1nc(-c2ccccc2)n2nc(-c3ccccc3)cc2n1,–
–,14,8,CCc1nc(CC)n2nc(-c3ccc(OC)cc3)cc2n1,–
12.5,160,–,CCCCNc1nc(SC)nc2c(Br)cnn12,Activity [7]: 18
–,–,–,Nc1ncnc2c1ncn2[C@@H]1O[C@@H]2COP(=O)(O)O[C@H]2[C@H]1O,Km (Bos taurus [8]): 0.63 µM; Km (Bos taurus [9]): 1.3 µM; Km (Oryctolagus cuniculus): 0.56 µM

SMILES,Activity [3],Activity [4],Activity [6],other results
CCCNc1nc(SC)nc2c(Br)cnn12,6.9,67,–,–

# From ChEMBL document CHEMBL1122020, “Synthesis and enzymic activity of various substituted pyrazolo[1,5-a]-1,3,5-triazines as adenosine cyclic 3',5'-phosphate phosphodiesterase inhibitors” (J Med Chem, 1982)
